What was measured:
Format in all cases: functional, Mus musculus
[1] = test system: P388; experiment: Antitumor activity (T/C) was evaluated from the median survival time of treated mice (T) over that of control mice (C) at a dose of 0.25 mg/kg/day
Procedure, shortened: (§1)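 CDF1 female mice (BALB/c ♀ × DBA/2 ♂) given 10⁶ P388 cells ip on day 0. Drug in 2% methanol given ip on days 1, 5 and 9, 10 mice per group and more controls. Toxicity is survivors on day 5, with weight change between days 1 and 5. Mortality followed 30 days. T/C% is treated over control median survival (NCI method), significant at ≥125%.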

[2] = test system: L1210; experiment: Antitumor activity against L1210 Lymphoid Leukemia from CDF1 female mice as the number of survivors on day 5 at a dose of 1.0 mg/kg/day
Procedure, shortened: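 L1210 leukemia, 10⁵ cells ip on day 0 into CDF1 female mice (BALB/c ♀ × DBA/2 ♂). Drug in 2% methanol given ip on days 1, 5 and 9, 10 mice per group. Survivors and body weight recorded on days 1 and 5, with toxicity as survivors on day 5. Deaths followed for 30 days. T/C = treated/control median survival time, significant at ≥125%.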

[3] = test system: P388; experiment: Antitumor activity against P388 Leukemia from CDF1 female mice evaluated as number of survivors on day 5 at a dose of 1 mg/kg/day
Procedure, shortened: (§2)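 CDF1 female mice (BALB/c × DBA/2) inoculated ip with 10⁶ P388 cells on day 0. Drug given ip in 2% methanol on days 1, 5 and 9. Ten mice per dose group, with a larger control group. Body weight and survival were recorded on days 1 and 5, with toxicity taken as survivors on day 5. Mortality was followed for 30 days to give median survival time.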

[4] = test system: P388; experiment: Antitumor activity (T/C) was evaluated from the median survival time of treated mice (T) over that of control mice (C) at a dose of 0.75 mg/kg/day; procedure, shortened: as §1
[5] = test system: B16; experiment: Antitumor activity against B16 melanoma from B6 D2 F1 female mice(T/C) as median survival time of treated mice (T) over that of control mice (C) at a dose of 0.50 mg/kg/day (repeated ip injections, day 1-9); details: route intraperitoneal
Procedure, shortened: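 B16 melanoma homogenate (1 g tumor in 9 mL 0.9% saline), 0.5 mL implanted ip on day 0 in B6D2F1 female mice (C57BL/6 ♀ × DBA/2 ♂). Treatment ip once daily from day 1 to day 9. Toxicity scored as survivors on day 5. Median survival recorded and T/C computed as treated/control median survival, ≥125% significant.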

[6] = test system: B16; experiment: Antitumor activity against B16 melanoma from B6 D2 F1 female mice evaluated as Median survival time of treated mice at a dose of 1 mg/kg/day
Procedure, shortened: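 B6D2F1 female mice (C57BL/6 ♀ × DBA/2 ♂) implanted ip on day 0 with 0.5 mL of B16 tumor suspension (1 g homogenized in 9 mL 0.9% saline). Dosing ip on days 1, 5 and 9. Day-5 survivors give toxicity. Median survival of treated vs control mice gives T/C%, with ≥125% significant.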

[7] = test system: P388; experiment: Antitumor activity against P388 Leukemia from CDF1 female mice evaluated as Median survival time of treated mice at a dose of 0.75 mg/kg/day; procedure, shortened: as §2

COc1ccc(C[C@H]2C(=O)O[C@H](C)[C@H](NC(=O)[C@@H](CC(C)C)N(C)C(=O)C3CCCN3C(=O)[C@@H](C)O)C(=O)NC(C(C)C)[C@H](O)CC(=O)O[C@@H](C(C)C)C(=O)[C@H](C)C(=O)N[C@@H](CC(C)C)C(=O)N3CCC[C@H]3C(=O)N2C)cc1 (some centres not stated) [NORDIDEMNIN]
T/C [1]: 142% | Toxicity [2]: 1 | Toxicity [3]: 1 | T/C [4]: 175% | T/C [5]: 52% | median survival time, days [6]: 29.3 | median survival time, days [7]: 19.4
